Reference: ChEMBL document CHEMBL4052826, “Design and Synthesis of Novel Reactive Oxygen Species Inducers for the Treatment of Pancreatic Ductal Adenocarcinoma” (J Med Chem, 2018)
Activity calls are given as the source filed them.

Experiments:
Mus musculus [1] = assay: Toxicity in NOD/SCID mouse xenografted with human MIAPaCa2 cells assessed as microscopic changes in pancreas at 5 mg/kg, ip administered 5 times a week until day 44 by hematoxylin and eosin staining-based inverted microscopic method; type: organism-based; details: in vivo
Summary of the method: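 Necropsy after the 44-day ip course in MIA PaCa-2 xenograft-bearing NOD/SCID mice: heart, kidney, liver, lung, spleen and pancreas fixed in 10% neutral buffered formalin, paraffin-embedded, sectioned and stained with hematoxylin and eosin. Sections examined by inverted microscope at 20X, compared with vehicle-treated animals.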

Mus musculus [2] = assay: Toxicity in NOD/SCID mouse xenografted with human MIAPaCa2 cells assessed as weakness at 5 mg/kg, ip administered 5 times a week until day 44; type: organism-based; details: in vivo
Summary of the method: (§1)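 Subcutaneous flank MIA PaCa-2 xenografts (2.0×10^6 cells) in 6-week NOD/SCID mice, randomized at 65 mm3 (n=5/group: vehicle or drug). Dosed ip in 5% DMSO/60% propylene glycol/35% saline, five days on/two off, to day 44. Body weight tracked and mice watched for weakness, weight loss or lethargy; mean ± SEM.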

MIA PaCa-2 [3] = assay: Downregulation of COX-3 expression in human MIAPaCa2 cells at 2 uM after 4 to 24 hrs by Western blot method; type: functional, cell-based
Summary of the method: (§2)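 Immunoblotting. Cells (4×10^5) in 60 mm dishes were treated, lysed 30 min at 4°C and quantified by BCA. 40 μg protein was run on SDS-PAGE and transferred to PVDF. Primary antibodies (1:1000) incubated overnight at 4°C, then Dylight 800 secondary, with fluorescent scanning. Bands were normalized to GAPDH or actin loading controls. Mean ± SD, three independent experiments, Student's t-test.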

Mus musculus [4] = assay: Toxicity in NOD/SCID mouse xenografted with human MIAPaCa2 cells assessed as body weight loss at 5 mg/kg, ip administered 5 times a week co-administered with gemcitabine at 15 mg/kg administered once a week for 48 days; type: organism-based; details: in vivo, 1152 h
Summary of the method: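 MIA PaCa-2 xenografted NOD/SCID mice randomized at 75 mm3 into vehicle (n=4), single-agent (n=3 each) and combination (n=3) arms. Drug given at 5 mg/kg five times a week, gemcitabine at 15 mg/kg once a week, over a 48-day period. Body weight followed; mean ± SEM.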

MIA PaCa-2 [5] = assay: Induction of reactive oxygen species generation in human MIAPaCa2 cells assessed as upregulation of HO-1 expression at 2 uM after 4 to 24 hrs by Western blot analysis; type: functional, cell-based; summary of the method: as §2
MIA PaCa-2 [6] = assay: Induction of reactive oxygen species generation in human MIAPaCa2 cells at 1.1 to 10 uM after 24 hrs in presence of NAC by H2DCFDA reactivity assay; type: functional, cell-based
Summary of the method: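 H2DCFDA assay. Trypsinized MIA PaCa-2 cells in suspension were loaded with 20 μM H2DCFDA for 30 min at 37°C, washed and plated at 20,000/well. After 30 min they were treated with compound at 10, 3.3 or 1.1 μM. Fluorescence was read at 493/523 nm over time. DMSO basal and unstained controls were included. NAC pretreatment, where used, was 5 mM for 30 min. Duplicates, three independent experiments.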

MIA PaCa-2 [7] = assay: Downregulation of Sp1 gene expression in human MIAPaCa2 cells at IC50 to 5 times IC50 after 4 hrs by Bru-seq analysis; type: functional, cell-based
BXPC-3 = assay: Cytotoxicity against human BxPC3 cells assessed as decrease in cell proliferation after 72 hrs by MTT assay; type: functional, cell-based; details: BXPC-3, 72 h
Summary of the method: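 MTT assay. Cells (3000–8000/well) attached overnight in RPMI1640 with 10% FBS; the GR line was kept with 200 nM gemcitabine. Serial dilutions (30 nM–10 μM for most lines) were applied for 72 h. MTT was added at a final 300 μg/mL for 3 h at 37°C, formazan was dissolved in DMSO and A570 read. Inhibition = (1 − OD treated/OD control) × 100. IC50 given as mean ± SD, three independent experiments.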

Mus musculus [8] = assay: Toxicity in NOD/SCID mouse xenografted with human MIAPaCa2 cells assessed as lethargy at 5 mg/kg, ip administered 5 times a week until day 44; type: organism-based; details: in vivo; summary of the method: as §1
PANC-1 = assay: Induction of unfolded protein response in human PANC1 cells assessed as upregulation of CHOP expression at 2 uM by Western blot analysis; type: functional, cell-based; details: TDE = time-dependent effect
Summary of the method: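 Cells (4×10^5) seeded in 60 mm dishes, cultured in RPMI1640 with 10% FBS, 5% CO2, 37°C, then compound-treated. Lysed 30 min at 4°C, BCA-quantified, 40 μg protein resolved by SDS-PAGE, transferred to PVDF, probed overnight at 4°C with primary antibodies (1:1000; GAPDH or actin loading control), then Dylight 800 secondary; fluorescence scanned. Bands normalized to loading control; mean ± SD, three independent experiments.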

Mus musculus [9] = assay: Toxicity in NOD/SCID mouse xenografted with human MIAPaCa2 cells assessed as body weight loss at 5 mg/kg, ip administered 5 times a week until day 44; type: organism-based; details: in vivo; summary of the method: as §1
MIA PaCa-2 [10] = assay: Induction of unfolded protein response in human MIAPaCa2 cells assessed as upregulation of DDIT3 gene expression after 4 hrs by Bru-seq analysis; type: functional, cell-based

O=C1C(Nc2ccc(-c3ccccc3)cc2)=CC(=O)c2ncncc21
500 nM: IC50 (BXPC-3)
Non-Toxic: Activity (Mus musculus [1]) | Activity (Mus musculus [2]) | Activity (Mus musculus [4]) | Activity (Mus musculus [8]) | Activity (Mus musculus [9])
inactive: Activity (MIA PaCa-2 [6]) | Activity (MIA PaCa-2 [7])
active: Activity (MIA PaCa-2 [3]) | Activity (MIA PaCa-2 [5]) | Activity (PANC-1) Tde | Activity (MIA PaCa-2 [10]) Dose-dependent effect
